Source: ChEMBL document CHEMBL1140377, “2,5-diketopiperazines as potent, selective, and orally bioavailable oxytocin antagonists. 2. Synthesis, chirality, and pharmacokinetics” (J Med Chem, 2005)

Key:
Oxytocin receptor = target: T1, Oxytocin receptor (Homo sapiens, UniProt P30559); test: Displacement of [3H]oxytocin from human Oxytocin receptor
T1 sequence (P30559 whole entry): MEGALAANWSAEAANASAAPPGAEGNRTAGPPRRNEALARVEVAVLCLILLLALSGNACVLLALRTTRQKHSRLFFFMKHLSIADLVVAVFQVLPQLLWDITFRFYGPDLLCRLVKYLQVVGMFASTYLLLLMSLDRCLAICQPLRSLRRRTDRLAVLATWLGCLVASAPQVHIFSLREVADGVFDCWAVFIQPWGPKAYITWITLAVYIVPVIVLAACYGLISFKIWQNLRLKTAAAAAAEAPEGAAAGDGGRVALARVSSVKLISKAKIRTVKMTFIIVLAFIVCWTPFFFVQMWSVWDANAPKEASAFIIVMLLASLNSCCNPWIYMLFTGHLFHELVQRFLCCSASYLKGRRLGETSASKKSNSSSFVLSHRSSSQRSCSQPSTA

[1] = Bioavailability in rat; type: ADME, organism-based; conditions: in vivo
[2] = Volume of distribution in rat; type: ADME, organism-based; conditions: in vivo, read-out: Vdss
[3] = Half life in rat; type: ADME; conditions: in vivo
[4] = Lipophilicity of the compound measured as CHI LogD by HPLC; type: physicochemical
[5] = Per oral administration of 5 mg/Kg of dose required for measuring Area under concentration of curve in rat; type: ADME; conditions: in vivo
Outline: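 Rats (n=2) received 5 mg/kg in 5% DMSO/95% PEG400. Plasma exposure is reported as AUC in h ng mL−1.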

Plasma clearance in rat = conditions: in vivo
[6] = Per oral administration of 0.6 mg/Kg of dose required for measuring Area under concentration of curve in dog; type: ADME, Canis lupus familiaris; conditions: in vivo
Outline: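 Dogs (n=1) received 0.6 mg/kg in either 5% DMSO/95% PEG400 or 5% DMSO/95% labrafil. Exposure is given as plasma AUC in h ng mL−1.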

[7] = Volume of distribution in dog; type: ADME, organism-based, Canis lupus familiaris; conditions: in vivo, read-out: Vdss
[8] = Bioavailability in dog; type: ADME, organism-based, Canis lupus familiaris; conditions: in vivo
Vasopressin V2 receptor = Vasopressin V2 receptor (Homo sapiens, UniProt P30518); test: Displacement of [3H]oxytocin from human V2 vasopressin receptor
[9] = Per oral administration of 5 mg/Kg of dose required for measuring Area under concentration of curve in dog; type: ADME, Canis lupus familiaris; conditions: in vivo
Plasma clearance in dog = conditions: in vivo
Vasopressin V1b receptor = target: T2, Vasopressin V1b receptor (Homo sapiens, UniProt P47901); test: Displacement of [3H]vasopressin from human V1b vasopressin receptor
T2 sequence (P47901 whole entry): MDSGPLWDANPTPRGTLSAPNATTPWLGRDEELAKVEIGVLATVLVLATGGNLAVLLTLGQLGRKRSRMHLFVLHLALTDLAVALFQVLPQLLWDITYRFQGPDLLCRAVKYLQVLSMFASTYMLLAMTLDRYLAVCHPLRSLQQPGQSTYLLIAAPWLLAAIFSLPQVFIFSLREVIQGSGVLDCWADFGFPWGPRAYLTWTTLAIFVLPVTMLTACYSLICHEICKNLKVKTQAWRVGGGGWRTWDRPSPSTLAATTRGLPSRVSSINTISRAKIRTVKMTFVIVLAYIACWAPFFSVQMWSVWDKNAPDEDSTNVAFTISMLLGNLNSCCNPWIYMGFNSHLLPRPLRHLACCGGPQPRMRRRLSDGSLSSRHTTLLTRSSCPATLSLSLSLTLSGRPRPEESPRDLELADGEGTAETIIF

Vasopressin V1a receptor = Vasopressin V1a receptor (Homo sapiens, UniProt P37288); test: Displacement of [3H]vasopressin from human V1a vasopressin receptor
[10] = Per oral administration of 0.6 mg/Kg of dose required for measuring Area under concentration of curve in dog; conditions: in vivo

Vasopressin V1a receptor, sequence (P37288 whole entry): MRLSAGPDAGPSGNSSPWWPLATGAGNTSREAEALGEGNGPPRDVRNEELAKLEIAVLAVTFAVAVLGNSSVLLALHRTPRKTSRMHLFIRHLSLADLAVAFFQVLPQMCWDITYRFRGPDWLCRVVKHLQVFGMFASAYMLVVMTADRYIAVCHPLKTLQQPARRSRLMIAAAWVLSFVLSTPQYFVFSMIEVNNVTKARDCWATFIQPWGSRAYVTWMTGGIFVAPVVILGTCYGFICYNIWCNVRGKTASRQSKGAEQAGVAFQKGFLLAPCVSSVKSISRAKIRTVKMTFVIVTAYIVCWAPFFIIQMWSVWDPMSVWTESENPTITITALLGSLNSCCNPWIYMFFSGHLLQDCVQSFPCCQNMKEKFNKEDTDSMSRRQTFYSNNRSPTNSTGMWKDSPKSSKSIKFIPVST
Vasopressin V2 receptor, sequence (P30518 whole entry): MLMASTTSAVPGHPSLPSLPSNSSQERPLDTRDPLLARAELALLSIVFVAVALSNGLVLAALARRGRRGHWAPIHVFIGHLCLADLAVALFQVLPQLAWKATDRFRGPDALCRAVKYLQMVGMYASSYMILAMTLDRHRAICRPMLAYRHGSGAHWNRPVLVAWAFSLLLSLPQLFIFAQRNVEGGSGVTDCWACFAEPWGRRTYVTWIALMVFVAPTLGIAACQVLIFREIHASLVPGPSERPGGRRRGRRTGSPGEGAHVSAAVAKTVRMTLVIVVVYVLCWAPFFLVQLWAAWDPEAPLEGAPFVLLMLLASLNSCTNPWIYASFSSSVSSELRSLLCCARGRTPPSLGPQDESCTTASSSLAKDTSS

| Ki (Oxytocin receptor) [µM] | chromatographic logD [4] | AUC [5] [ng·h/mL] | SMILES | further results |
| --- | --- | --- | --- | --- |
| 0.00631 | – | – | CC(=O)Nc1cccc([C@H](C(=O)NC(C)(C)C)N2C(=O)[C@@H](C3Cc4ccccc4C3)NC(=O)[C@H]2CC(C)C)c1 | – |
| 0.00501 | – | – | CC(C)C[C@@H]1C(=O)N[C@H](C2Cc3ccccc3C2)C(=O)N1[C@@H](C(=O)NC(C)(C)C)c1ccccc1 | – |
| 0.0631 | – | – | C=CCN1C(=O)[C@@H](CC(C)C)N([C@@H](C(=O)NC(C)C)c2ccccc2)C(=O)[C@H]1C1Cc2ccccc2C1 | – |
| 0.0501 | – | – | Cc1ccc([C@@H](C(=O)NC(C)C)N2C(=O)[C@@H](C3Cc4ccccc4C3)NC(=O)[C@H]2CC(C)C)cc1 | – |
| 0.00316 | 3.4 | 287 | CC(C)C[C@@H]1C(=O)N[C@H](C2Cc3ccccc3C2)C(=O)N1[C@@H](C(=O)NC(C)C)c1ccc(N(C)C)cc1 | Vd [7]: 1.7 L/kg; bioavailability [8]: 50%; bioavailability [1]: 5%; Vd [2]: 2.3 L/kg; half-life [3]: 72 min; Ki (Vasopressin V2 receptor): > 79.4 µM; CL (Plasma clearance in dog): 15 mL/min/kg; CL (Plasma clearance in rat): 48 mL/min/kg; Ki (Vasopressin V1b receptor): > 50.1 µM; Ki (Vasopressin V1a receptor): > 39.8 µM; AUC [10]: 335 ng·h/mL |
| 0.158 | – | – | CC(C)C[C@@H]1C(=O)N[C@H](C2Cc3ccccc3C2)C(=O)N1[C@H](C(=O)NC(C)C)c1ccc(C(N)=O)cc1 | – |
| 0.00501 | 4.1 | 85 | CC(C)C[C@@H]1C(=O)N[C@H](C2Cc3ccccc3C2)C(=O)N1[C@@H](C(=O)NC(C)(C)C)c1ccc(OC(F)(F)F)cc1 | – |
| 0.00398 | 3.2 | 421 | CC(C)C[C@@H]1C(=O)N[C@H](C2Cc3ccccc3C2)C(=O)N1[C@@H](C(=O)NC(C)C)c1ccc(F)cc1 | Vd [7]: 0.8 L/kg; bioavailability [8]: 13%; bioavailability [1]: 13%; Vd [2]: 0.8 L/kg; half-life [3]: 54 min; Ki (Vasopressin V2 receptor): > 1.26 µM; CL (Plasma clearance in dog): 5 mL/min/kg; CL (Plasma clearance in rat): 23 mL/min/kg; Ki (Vasopressin V1b receptor): > 6.31 µM; Ki (Vasopressin V1a receptor): > 6.31 µM; AUC [10]: 259 ng·h/mL |
| 0.0794 | – | – | CC(C)C[C@@H]1C(=O)N[C@H](C2Cc3ccccc3C2)C(=O)N1[C@H](C(=O)NC(C)(C)C)c1ccccc1 | – |
| 0.00158 | – | – | CC(=O)Nc1ccc([C@H](C(=O)NC(C)C)N2C(=O)[C@@H](C3Cc4ccccc4C3)NC(=O)[C@H]2CC(C)C)cc1 | – |
| 0.0251 | – | – | CC(C)C[C@@H]1C(=O)N[C@H](C2Cc3ccccc3C2)C(=O)N1[C@H](C(=O)NC(C)C)c1ccc(N(C)C)cc1 | – |
| 0.00251 | 3.4 | 101 | COc1ccc([C@H](C(=O)NC(C)(C)C)N2C(=O)[C@@H](C3Cc4ccccc4C3)NC(=O)[C@H]2CC(C)C)cc1 | – |
| 0.158 | – | – | CC(C)C[C@@H]1C(=O)N[C@H](C2Cc3ccccc3C2)C(=O)N1[C@H](C(=O)NC(C)(C)C)c1ccc(OC(F)(F)F)cc1 | – |
| 0.002 | – | – | c1ccc2c(c1)CNCO2 | – |
| 0.00398 | – | – | CC(C)C[C@@H]1C(=O)N[C@H](C2Cc3ccccc3C2)C(=O)N1[C@@H](C(=O)N(C)C(C)C)c1ccccc1 | – |
| 0.00398 | 3.2 | 114 | CC(C)C[C@@H]1C(=O)N[C@H](C2Cc3ccccc3C2)C(=O)N1[C@@H](C(=O)NC(C)C)c1ccccc1 | bioavailability [1]: 5%; Vd [2]: 0.8 L/kg; half-life [3]: 60 min; CL (Plasma clearance in rat): 29 mL/min/kg |
| 0.1 | – | – | CC(C)C[C@@H]1C(=O)N[C@H](C2Cc3ccccc3C2)C(=O)N1[C@H](C(=O)NC(C)C)c1ccc(F)cc1 | – |
| 0.00398 | 3.5 | – | Cc1ccc([C@H](C(=O)NC(C)C)N2C(=O)[C@@H](C3Cc4ccccc4C3)NC(=O)[C@H]2CC(C)C)cc1 | Vd [2]: 0.6 L/kg; half-life [3]: 36 min; CL (Plasma clearance in rat): 37 mL/min/kg |

The next lines start with the molecule.

| SMILES | Ki (Oxytocin receptor) [µM] | chromatographic logD [4] | AUC [5] [ng·h/mL] | further results |
| --- | --- | --- | --- | --- |
| CC(C)C[C@@H]1C(=O)N[C@H](C2Cc3ccccc3C2)C(=O)N1[C@H](C(=O)NC(C)C)c1ccc(C(F)(F)F)cc1 | 0.0794 | – | – | – |
| CC(C)C[C@@H]1CN[C@H](C2Cc3ccccc3C2)C(=O)N1[C@@H](C(=O)NC(C)C)c1ccccc1 | 0.316 | – | – | – |
| CC(C)C[C@@H]1C(=O)N[C@H](C2Cc3ccccc3C2)C(=O)N1[C@@H](C(=O)NC(C)C)c1ccc(S(C)(=O)=O)cc1 | 0.01 | 2.4 | 60 | bioavailability [1]: 3%; Vd [2]: 0.7 L/kg; half-life [3]: 90 min; CL (Plasma clearance in rat): 21 mL/min/kg |
| CC(C)C[C@@H]1C(=O)N[C@H](C2Cc3ccccc3C2)C(=O)N1[C@@H](C(=O)NC(C)C)c1ccc(F)cc1F | – | – | – | AUC [6]: 291 ng·h/mL; Vd [7]: 1.2 L/kg; F [8]: 33%; Ki (Vasopressin V2 receptor): 0.631 µM; AUC [9]: 121 ng·h/mL; CL (Plasma clearance in dog): 11 mL/min/kg; Ki (Vasopressin V1b receptor): > 6.31 µM; Ki (Vasopressin V1a receptor): > 6.31 µM |
| CC(C)C[C@@H]1C(=O)N[C@H](C2Cc3ccccc3C2)C(=O)N1[C@@H](C(=O)NC(C)C)c1ccc(C(N)=O)cc1 | 0.0316 | 1.8 | 44 | – |
| COc1ccc([C@@H](C(=O)NC(C)(C)C)N2C(=O)[C@@H](C3Cc4ccccc4C3)NC(=O)[C@H]2CC(C)C)cc1 | 0.0398 | – | – | – |
| CC(C)C[C@@H]1C(=O)N[C@H](C2Cc3ccccc3C2)C(=O)N1[C@H](C(=O)NC(C)C)c1ccc(S(C)(=O)=O)cc1 | 0.1 | – | – | – |
| CC(C)C[C@@H]1C(=O)N[C@H](C2Cc3ccccc3C2)C(=O)N1[C@@H](C(=O)NC(C)C)c1ccc(C(F)(F)F)cc1 | 0.00501 | 3.7 | 280 | – |
| CC(C)C[C@@H]1C(=O)N[C@H](C2Cc3ccccc3C2)C(=O)N1[C@H](C(=O)NC(C)(C)C)c1ccc(Cl)cc1 | 0.158 | – | – | – |
| CC(C)C[C@@H]1C(=O)N[C@H](C2Cc3ccccc3C2)C(=O)N1[C@H](C(=O)NC(C)C)c1ccccc1 | 0.0501 | – | – | – |
| CC(C)C[C@@H]1C(=O)N[C@H](C2Cc3ccccc3C2)C(=O)N1[C@@H](C(=O)NC(C)(C)C)c1cccc(N2CCN(C)CC2)c1 | 0.158 | – | – | – |
| CC(=O)Nc1ccc([C@H](C(=O)NC(C)(C)C)N2C(=O)[C@@H](C3Cc4ccccc4C3)NC(=O)[C@H]2CC(C)C)cc1 | 0.002 | 2.4 | 59 | – |
| CC(=O)Nc1ccc([C@@H](C(=O)NC(C)C)N2C(=O)[C@@H](C3Cc4ccccc4C3)NC(=O)[C@H]2CC(C)C)cc1 | 0.126 | – | – | – |
| CC(C)C[C@@H]1C(=O)N[C@H](C2Cc3ccccc3C2)C(=O)N1[C@@H](C(=O)NC(C)(C)C)c1ccc(Cl)cc1 | 0.00251 | 4 | 95 | bioavailability [1]: 2%; Vd [2]: 0.4 L/kg; half-life [3]: 42 min; CL (Plasma clearance in rat): 43 mL/min/kg |
| CC(C)C[C@@H]1C(=O)N[C@H](C2Cc3ccccc3C2)C(=O)N1[C@@H](C(=O)NC(C)(C)C)c1ccc(N2CCN(C)CC2)cc1 | 0.0251 | – | – | – |
